Consider one compound from ChEMBL document CHEMBL1165972, “Selective angiotensin II AT(2) receptor agonists with reduced CYP 450 inhibition” (Bioorg Med Chem, 2010).

For data set [1], the target named is CYP2C19 (Homo sapiens, UniProt P33261). Kind of data set: Inhibition of human recombinant CYP2C19 at 10 uM by spectrofluorimetry. The class given is ADME. In a few lines: (§1)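 Compounds were tested at 10 µM in duplicate in a spectrofluorometric assay, with 0.25% final methanol and 0.25% final acetonitrile. Fluorescence at t = 0 was subtracted from fluorescence after incubation. Signal was compared with solvent-vehicle controls, and percent of control activity was reported as percent inhibition.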

The target of data set [2] is T1, CYP3A4 (Homo sapiens, UniProt P08684). Briefly: Inhibition of human recombinant CYP3A4 at 10 uM by spectrofluorimetry. The class given is ADME. In a few lines:
as §1

Data set [3] concerns the target T2, CYP1A2 (Homo sapiens, UniProt P05177).
T2 sequence (P05177 whole entry): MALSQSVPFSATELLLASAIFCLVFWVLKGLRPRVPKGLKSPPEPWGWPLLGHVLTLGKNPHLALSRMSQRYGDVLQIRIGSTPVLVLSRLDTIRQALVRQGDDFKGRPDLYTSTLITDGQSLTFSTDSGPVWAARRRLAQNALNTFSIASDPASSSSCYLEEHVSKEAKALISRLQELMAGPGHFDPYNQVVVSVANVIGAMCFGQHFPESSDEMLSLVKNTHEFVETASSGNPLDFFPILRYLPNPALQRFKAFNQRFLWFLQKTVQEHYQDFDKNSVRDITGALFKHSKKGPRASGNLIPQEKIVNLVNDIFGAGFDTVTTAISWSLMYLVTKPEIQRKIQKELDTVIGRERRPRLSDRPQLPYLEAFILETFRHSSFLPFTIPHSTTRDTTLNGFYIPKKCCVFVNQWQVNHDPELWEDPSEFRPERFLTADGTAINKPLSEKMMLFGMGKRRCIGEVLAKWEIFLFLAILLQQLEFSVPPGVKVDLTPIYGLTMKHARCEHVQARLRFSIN
Briefly: Inhibition of human recombinant CYP1A2 at 10 uM by spectrofluorimetry. Format: ADME. In short, it runs like this: as §1

Data set [4] concerns the target T3, CYP2C9 (Homo sapiens, UniProt P11712). Briefly: Inhibition of human recombinant CYP2C9 at 10 uM by spectrofluorimetry. Format: ADME. In a few lines: as §1
Data set [5] has as its target T1, CYP3A4. Briefly: Inhibition of CYP3A4 at 10 uM. The class given is ADME. In a few lines:
as §1

For data set [6], the target named is T3, CYP2C9. Briefly: Inhibition of CYP2C9 at 10 uM. The class given is ADME. In a few lines:
as §1

The target in data set [7] is T4, CYP2B6 (Homo sapiens, UniProt P20813).
T4 sequence (P20813 whole entry): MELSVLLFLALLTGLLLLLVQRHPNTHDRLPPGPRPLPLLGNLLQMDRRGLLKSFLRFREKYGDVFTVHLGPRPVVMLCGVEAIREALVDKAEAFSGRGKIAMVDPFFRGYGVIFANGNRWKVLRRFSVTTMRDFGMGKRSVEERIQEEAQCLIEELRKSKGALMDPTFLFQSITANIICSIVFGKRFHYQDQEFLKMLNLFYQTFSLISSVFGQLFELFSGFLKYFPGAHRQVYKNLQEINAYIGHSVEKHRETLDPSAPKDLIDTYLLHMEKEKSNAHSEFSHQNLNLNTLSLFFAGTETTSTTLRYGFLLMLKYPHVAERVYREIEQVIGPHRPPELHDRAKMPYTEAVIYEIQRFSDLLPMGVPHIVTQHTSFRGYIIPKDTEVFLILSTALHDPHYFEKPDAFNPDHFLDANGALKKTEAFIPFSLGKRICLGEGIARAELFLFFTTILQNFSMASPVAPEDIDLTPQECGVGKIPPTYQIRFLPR
Briefly: Inhibition of human recombinant CYP2B6 at 10 uM by spectrofluorimetry. Format: ADME. In a few lines: as §1

Data set [8] is described as follows: Displacement of [125I]angiotensin 2 from AT1 receptor in rat liver membrane after 2 hrs by gamma counting. Format: cell membranes. In short, it runs like this:
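Rat liver membranes (5 mg original tissue) were incubated with 0.03 nM [125I]Ang II and varied test-compound concentrations. Incubation was 2 h at 25 °C. Bound and free label were separated by filtration on PEI-soaked GF/B filters and bound label was gamma counted. Nonspecific binding was taken with 1 µM Ang II.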
(Displacement assays read how much labelled ligand stays bound in the presence of the test substance.)

T1 sequence (P08684 whole entry): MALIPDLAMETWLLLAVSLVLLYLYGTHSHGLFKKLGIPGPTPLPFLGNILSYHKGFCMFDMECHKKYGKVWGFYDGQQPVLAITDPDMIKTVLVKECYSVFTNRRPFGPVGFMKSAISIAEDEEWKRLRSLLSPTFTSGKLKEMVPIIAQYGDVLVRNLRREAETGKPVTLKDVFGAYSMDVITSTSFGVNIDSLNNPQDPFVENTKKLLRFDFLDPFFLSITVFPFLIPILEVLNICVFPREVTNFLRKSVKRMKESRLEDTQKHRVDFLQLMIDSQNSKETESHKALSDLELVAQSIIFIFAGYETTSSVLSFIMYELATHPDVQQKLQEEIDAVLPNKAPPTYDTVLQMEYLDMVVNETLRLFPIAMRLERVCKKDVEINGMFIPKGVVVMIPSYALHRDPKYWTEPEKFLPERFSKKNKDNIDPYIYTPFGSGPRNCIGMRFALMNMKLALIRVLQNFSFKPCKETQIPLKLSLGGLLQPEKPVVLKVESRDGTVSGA
T3 sequence (P11712 whole entry): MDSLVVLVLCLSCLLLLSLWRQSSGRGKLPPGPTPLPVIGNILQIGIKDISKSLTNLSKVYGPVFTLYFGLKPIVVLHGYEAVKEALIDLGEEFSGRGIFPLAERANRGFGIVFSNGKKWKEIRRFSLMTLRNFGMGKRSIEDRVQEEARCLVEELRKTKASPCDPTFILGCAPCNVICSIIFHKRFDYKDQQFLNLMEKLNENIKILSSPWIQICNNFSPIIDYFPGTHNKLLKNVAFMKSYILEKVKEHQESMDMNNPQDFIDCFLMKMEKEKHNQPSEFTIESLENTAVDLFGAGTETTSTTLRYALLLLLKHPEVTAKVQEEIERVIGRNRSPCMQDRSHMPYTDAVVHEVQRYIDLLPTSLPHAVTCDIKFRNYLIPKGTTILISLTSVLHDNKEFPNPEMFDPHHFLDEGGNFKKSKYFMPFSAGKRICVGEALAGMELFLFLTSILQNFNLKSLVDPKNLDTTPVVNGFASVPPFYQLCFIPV
Chain of CYP2C19 (P33261 whole entry): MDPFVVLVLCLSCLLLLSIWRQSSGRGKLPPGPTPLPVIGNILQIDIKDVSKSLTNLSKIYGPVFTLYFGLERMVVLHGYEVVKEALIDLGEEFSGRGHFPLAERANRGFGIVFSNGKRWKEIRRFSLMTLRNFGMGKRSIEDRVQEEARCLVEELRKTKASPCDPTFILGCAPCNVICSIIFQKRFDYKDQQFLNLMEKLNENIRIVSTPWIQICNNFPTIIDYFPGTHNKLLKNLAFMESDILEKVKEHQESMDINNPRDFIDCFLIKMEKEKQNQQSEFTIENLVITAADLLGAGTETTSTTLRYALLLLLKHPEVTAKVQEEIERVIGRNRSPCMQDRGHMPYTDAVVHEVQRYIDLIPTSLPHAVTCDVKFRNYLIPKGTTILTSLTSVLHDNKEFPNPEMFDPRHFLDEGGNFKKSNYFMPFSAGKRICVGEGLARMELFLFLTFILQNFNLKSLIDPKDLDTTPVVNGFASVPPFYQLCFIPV

As usually defined, the inhibition is the drop in the measured response relative to a control, in per cent. Broadly, the Ki is the dissociation constant of the complex between target and ligand, obtained from inhibition or displacement. A higher Ki goes with weaker binding. Take `CCCCOC(=O)NS(=O)(=O)c1sc(CC(C)C)cc1-c1ccc(Cn2ccnc2)cc1` [BULOXIBUTID]: the inhibition at 10 µM worked out at 67% in data set [1]; 82% in data set [2]; 63% in data set [3]; 94% in data set [4]; 82% in data set [5]; 94% in data set [6]. Also, the inhibition at 10 µM in data set [7] turned out to be 40%. Also, the Ki in data set [8] was greater than 10 µM.
